Consider 3 compounds from ChEMBL document CHEMBL2311422, “Studies on synthesis, stability, release and pharmacodynamic profile of a novel diacerein-thymol prodrug” (Bioorg Med Chem Lett, 2013).

Molecules are shown by their SMILES. Activity calls are given as the source filed them. No cut-off for these calls is given here.

The subject of data set [1] is Rattus norvegicus. Briefly: Antiarthritic activity against FCA-induced arthritis in Wistar rat assessed as increase in body weight at 6.8 mg/kg, po administered from day 13 post FCA-challenge measured after 28 days relative to control. The class given is functional, organism-based. The arrangement: dose 6.8 mg/kg. The method in brief:
(§1)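 Male Wistar rats (200–250 g), n = 6 per group. Complete Freund's adjuvant, 0.1 ml, injected sub-plantar into left hind paw on day 1. Oral dosing as 0.25% sodium CMC suspension, days 13–28. Body weight, joint diameter (digital vernier caliper) and paw volume (plethysmometer) recorded on days 0, 3, 7, 12, 15, 19, 21 and 28. Edema inhibition = 1 − (Vt/Vc) × 100, using mean relative paw-volume change versus arthritic controls. Mean ± SEM; two-way ANOVA with Bonferroni post test.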

Data set [2] concerns Rattus norvegicus. Put plainly: Gastrointestinal toxicity against fasted Wistar rat assessed as ulcer index at 68 mg/kg, po (reference value: 1.78 +/- 0.6). The arrangement: dose 68 mg/kg, route oral. The class given is organism-based. Conditions: in vivo.
A short description of data set [3]: n-octanol-phosphate buffer distribution coefficient, log P of the compound at pH 7.4. The class given is physicochemical. A digest of the protocol: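 Shake-flask partitioning between n-octanol and phosphate buffer pH 7.4, with UV spectrophotometric quantification.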
Data set [4] can be described thus: Half life in Wistar rat small intestine homogenate. The format is ADME, tissue-based. The method in brief: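 Small intestine from an ether-anaesthetized male Wistar rat, homogenized with its contents and diluted to half with phosphate buffer pH 7.4. Prodrug stock 0.8 ml plus homogenate 0.2 ml, 37 °C for 4.5 h. Centrifuged and filtered, then UV read at 230 nm (prodrug) and 258 nm (diacerein) against phosphate buffer blank. First-order K averaged over three readings.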

The test system of data set [5] is Rattus norvegicus. Put plainly: Antiarthritic activity in Wistar rat assessed as inhibition of FCA-induced mononuclear cell infiltration in synovial tissue of tibio-torsal joint at 6.8 mg/kg, po administered on day 13 post FCA-challenge measured on day 28 by hematoxylin and eosin staining method relative to control. The format is functional, organism-based. The arrangement: dose 6.8 mg/kg. A digest of the protocol: (§2)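 Male Wistar rats, arthritis induced by sub-plantar FCA and oral dosing on days 13–28. Animals sacrificed on day 28. Ankle joints fixed 24 h in 10% buffered formalin, decalcified in 5% formic acid, paraffin-embedded and sectioned at 5 μm. H&E-stained sections read by light microscopy for synovial hyperplasia, pannus, joint-space destruction, inflammatory cell infiltration and synovitis.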

Data set [6] can be described thus: Chemical stability in HCl buffer over 3 hrs at pH 1.2. Particulars: pH 1.2, 3 h.
In data set [7] the test system is Rattus norvegicus. Put plainly: Antiarthritic activity against FCA-induced arthritis in Wistar rat assessed as reduction in joint diameter at 6.8 mg/kg, po administered from day 13 post FCA-challenge measured up to day 28 relative to control. The format is functional, organism-based. The arrangement: dose 6.8 mg/kg. A digest of the protocol: as §1
In the next data set the test system is Stomach. Put plainly: Metabolic stability in Wistar rat stomach homogenate over 4.5 hrs. Conditions: tissue homogenate. The format is ADME, tissue-based. The method in brief: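 Rat stomach homogenized with its contents and diluted to half with HCl buffer pH 1.2. Prodrug stock 100 μg/ml in HCl buffer; 0.8 ml stock plus 0.2 ml homogenate incubated at 37 °C. Samples centrifuged at 10,000 rpm, 4 °C, 10 min, then filtered. UV read at 232/259 nm against HCl buffer blank; quantified from calibration curves.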

In data set [8] the test system is Rattus norvegicus. Put plainly: Antiinflammatory activity in Wistar rat assessed as inhibition of FCA-induced paw edema at 6.8 mg/kg, po administered on days 13 post FCA-challenge measured up to days 28 relative to control. The format is functional. A digest of the protocol:
as §1

A short description of data set [9]: Chemical stability in HCl buffer up to 3 hrs at pH 1.2. The class given is physicochemical. Conditions: pH 1.2, 3 h. A digest of the protocol: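 10 mg prodrug in 100 ml HCl buffer pH 1.2, held at 37 ± 1 °C with occasional stirring. 5 ml aliquots withdrawn over 0–180 min, each replaced with fresh buffer. Samples read directly by UV at 232 nm (intact prodrug) and 259 nm (released diacerein). Triplicate runs.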

The nature of data set [10]: Prodrug conversion in phosphate buffer assessed as diacerein released after 30 mins at pH 7.4. The class given is physicochemical. Particulars: pH 7.4, 0.5 h. A digest of the protocol:
(§3)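 Same procedure in phosphate buffer pH 7.4 at 37 °C, followed over 4.5 h. UV read at 230 nm (prodrug remaining) and 258 nm (diacerein released). First-order rate constants taken from plots; mean K and SD from three readings, with half-life derived from these.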

For data set [11], the system named is Rattus norvegicus. Briefly: Antiarthritic activity in Wistar rat assessed as inhibition of FCA-induced inflammatory cell infiltration in subcutaneous tissue of tibio-torsal joint at 6.8 mg/kg, po administered on day 13 post FCA-challenge measured on day 28 by hematoxylin and eosin staining method relative to control. The format is functional, organism-based. The arrangement: dose 6.8 mg/kg. The method in brief: as §2

A short description of data set [12]: Half life in phosphate buffer at pH 7.4. The class given is physicochemical. A digest of the protocol: as §3
Data set [13] relates to Rattus norvegicus. Put plainly: Antiarthritic activity in Wistar rat assessed as inhibition of FCA-induced subcutaneous inflammation of tibio-torsal joint at 5 mg/kg, po administered on day 13 post FCA-challenge measured on day 28 by hematoxylin and eosin staining method relative to control. The arrangement: dose 5 mg/kg. The class given is functional, organism-based. A digest of the protocol:
as §2

Data set [14] has as its system Rattus norvegicus. Put plainly: Gastrointestinal toxicity against fasted Wistar rat assessed as ulcer index at 50 mg/kg, po (reference value: 1.78 +/- 0.6). The format is organism-based. Particulars: in vivo. The arrangement: dose 50 mg/kg, route oral.
The subject of data set [15] is Rattus norvegicus. Put plainly: Antiarthritic activity against FCA-induced arthritis in Wistar rat assessed as increase in body weight at 5 mg/kg, po administered from day 13 post FCA-challenge measured after 28 days relative to control. The format is functional, organism-based. The arrangement: dose 5 mg/kg. A digest of the protocol: as §1
The test system of data set [16] is Rattus norvegicus. Briefly: Antiarthritic activity against FCA-induced arthritis in Wistar rat assessed as reduction in joint diameter at 5 mg/kg, po administered from day 13 post FCA-challenge measured from day 15 to day 28 relative to control. The class given is functional, organism-based. The arrangement: dose 5 mg/kg. The method in brief: as §1
Data set [17] deals with Rattus norvegicus. Briefly: Antiinflammatory activity in Wistar rat assessed as inhibition of FCA-induced paw edema at 5 mg/kg, po administered on days 13 post FCA-challenge measured up to days 28 relative to control. The format is functional. A digest of the protocol:
as §1

In data set [18] the test system is Rattus norvegicus. Briefly: Antiinflammatory activity in Wistar rat assessed as inhibition of FCA-induced paw edema at 2.04 mg/kg, po administered on days 13 post FCA-challenge measured up to days 28 relative to control. The format is functional. The method in brief:
as §1

Data set [19] deals with Rattus norvegicus. Put plainly: Antiarthritic activity in Wistar rat assessed as inhibition of FCA-induced subcutaneous inflammation of tibio-torsal joint at 2.04 mg/kg, po administered on day 13 post FCA-challenge measured on day 28 by hematoxylin and eosin staining method relative to control. The format is functional, organism-based. The arrangement: dose 2.04 mg/kg. A digest of the protocol: as §2

For data set [20], the system named is Rattus norvegicus. Briefly: Gastrointestinal toxicity against fasted Wistar rat assessed as ulcer index at 20.4 mg/kg, po (reference value: 1.78 +/- 0.6). The class given is organism-based. The arrangement: dose 20.4 mg/kg, route oral. Conditions: in vivo.
The test system of data set [21] is Rattus norvegicus. Briefly: Antiarthritic activity against FCA-induced arthritis in Wistar rat assessed as reduction in joint diameter at 2.04 mg/kg, po administered from day 13 post FCA-challenge measured up to day 28 relative to control. The class given is functional, organism-based. The arrangement: dose 2.04 mg/kg. The method in brief:
as §1

For data set [22], the system named is Rattus norvegicus. Put plainly: Antiarthritic activity against FCA-induced arthritis in Wistar rat assessed as increase in body weight at 2.04 mg/kg, po administered from day 13 post FCA-challenge measured after 28 days relative to control. The class given is functional, organism-based. The arrangement: dose 2.04 mg/kg. A digest of the protocol:
as §1

In general, logD refers to the decadic logarithm of the distribution of all forms, ionised or not, between an organic phase and buffer at a given pH. High values mean a more lipophilic compound, low ones a more hydrophilic compound. A word on the half-life: it is how long it takes for the measured level to halve. The low end stands for rapid decline, the high end for slow decline. What is called inhibition in vivo is how much of the control response was suppressed. On to `CC(=O)Oc1cccc2c1C(=O)c1c(OC(C)=O)cc(C(=O)Oc3cc(C)ccc3C(C)C)cc1C2=O`, for which the result with Rattus norvegicus [1] and in the data set with Rattus norvegicus [7] was Active. Moreover, the UI with Rattus norvegicus [2] came out at 4.17. In data set [3], this compound gave a pH-dependent lipophilicity (logD) of 0.565. The half-life stood at 2.8 h in data set [4] and 3.22 h in data set [12]. In addition, the inhibition entry with Rattus norvegicus [5] was “inactive”. Besides, the Stability result (in [6]; in the data set on Stomach; in [9]) was “Stable” throughout. In the data set with Rattus norvegicus [8], the inhibition in vivo at 6.8 mg/kg was determined as 78.9%. Besides, in data set [10], the Drug metabolism entry is “Active”. Further, the inhibition result in the data set with Rattus norvegicus [11] was “Active”.
As for `CC(=O)Oc1cccc2c1C(=O)c1c(OC(C)=O)cc(C(=O)O)cc1C2=O` [DIACEREIN], the inhibition result with Rattus norvegicus [13] was “inactive”. For the same compound, in the data set with Rattus norvegicus [14], the UI is 6.03. Also, in data set [3], the pH-dependent lipophilicity (logD) amounted to 0.46. The result in the data set on Rattus norvegicus [15] and in the data set with Rattus norvegicus [16] was Active. Moreover, in the data set with Rattus norvegicus [17], the inhibition in vivo at 5 mg/kg came out at 56.9%.
In the case of `Cc1ccc(C(C)C)c(O)c1` [THYMOL], in the data set on Rattus norvegicus [18], the inhibition in vivo at 2.04 mg/kg is 9.1%. For the same compound, in the data set on Rattus norvegicus [19], the inhibition entry is “inactive”. In addition, in the data set with Rattus norvegicus [20], the UI amounted to 1.98. For the same compound, in the data set on Rattus norvegicus [21], the result was Active. Further, the outcome in the data set on Rattus norvegicus [22] was inactive.
